# Experiments:
# Candida albicans = experiment: Antimicrobial activity against Candida albicans; assay type: functional, organism-based
# Summary of the method: (§1)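 Antimicrobial assay run per an earlier method. Both IC50 and MIC were reported in µg/mL. Amphotericin B was the positive control for C. albicans and C. neoformans.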
# Cryptococcus neoformans = experiment: Antimicrobial activity against Cryptococcus neoformans; assay type: functional, organism-based; summary of the method: as §1
# [1] = Inhibition of Candida albicans secreted aspartic protease
# Summary of the method: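 SAP inhibition assay run per an earlier method, with IC50 reported in µg/mL. Pepstatin A was the positive control.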
# Staphylococcus aureus [2] = experiment: Antimicrobial activity against Staphylococcus aureus; assay type: functional, organism-based; summary of the method: as §1
# Staphylococcus aureus [3] = experiment: Antimicrobial activity against methicillin-resistant Staphylococcus aureus; assay type: functional, organism-based
Structure (SMILES),IC50 (Candida albicans),IC50 (Cryptococcus neoformans),MIC (Cryptococcus neoformans),IC50 [1],IC50 (Staphylococcus aureus [2]),MIC (Staphylococcus aureus [2]),MIC (Staphylococcus aureus [3]),MIC (Candida albicans),IC50 (Staphylococcus aureus [3])
C[C@@H]1[C@H](O)[C@@H](C)/C=C/C=C/C=C/C=C/C=C/C=C/C=C/[C@H](O[C@@H]2O[C@H](C)[C@@H](O)[C@H](N)[C@@H]2O)C[C@@H]2O[C@](O)(C[C@@H](O)C[C@@H](O)[C@H](O)CC[C@@H](O)C[C@@H](O)CC(=O)O[C@H]1C)C[C@H](O)[C@H]2C(=O)O [AMPHOTERICIN B],0.06 µg/mL,0.3 µg/mL,0.63 µg/mL,,,,,,
COc1ccc2c(c1)C(=O)c1nccc3cc4c(c-2c13)OCO4 [ATHEROSPERMIDINE],,,,45 µg/mL,,,,,
O=C(O)c1cn(C2CC2)c2cc(N3CCNCC3)c(F)cc2c1=O [CIPROFLOXACIN],,,,,0.07 µg/mL,0.39 µg/mL,3.13 µg/mL,,
O=C1c2ccccc2-c2c3c(cc4ccnc1c24)OCO3 [LIRIODENINE],3.5 µg/mL,2 µg/mL,12.5 µg/mL,,2 µg/mL,3.13 µg/mL,3.13 µg/mL,6.25 µg/mL,2 µg/mL
CC(C)CC(=O)N[C@H](C(=O)N[C@H](C(=O)N[C@@H](CC(C)C)[C@@H](O)CC(=O)N[C@@H](C)C(=O)N[C@@H](CC(C)C)[C@@H](O)CC(=O)O)C(C)C)C(C)C [PEPSTATIN],,,,0.006 µg/mL,,,,,
